ChEMBL document CHEMBL4304791, “DABMA: A Derivative of ABMA with Improved Broad-Spectrum Inhibitory Activity of Toxins and Viruses” (ACS Med Chem Lett, 2019)
Active and inactive are the calls of the source. The rule behind the calls is not given here.

Tests used:
A549 [1] = test: Inhibition of diphtheria induced toxicity in human A549 cells assessed as protection fold at 30 uM incubated for 20 hrs followed by replacement of [14c]-Leucine containing medium and measured after 4 hrs by liquid scintillation analysis relative to ABMA; format: functional
Summary of the method: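 Single-concentration screen: 30 μM compound on A549 cells with increasing DT concentrations, read as protein synthesis inhibition. Protection fold was calculated with ABMA as the positive control.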

A549 [2] = test: Selectivity index, ratio of CC50 for cytotoxicity against human A549 cells to EC50 for cytoprotective activity in diphtheria-induced cytotoxicity in human A549 cells
Vero = test: Inhibition of TcdB-induced cytotoxicity against African green monkey Vero cells assessed as reduction in toxin-induced cell rounding at 30 uM in presence of TcdB after 4 hrs by inverted microscopic analysis; format: functional, cell-based; details: Chlorocebus sabaeus
Summary of the method: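 Vero cells were given compound (30 μM) or DMSO, then increasing doses of TcdB for 4 h or TcsL for 16 h. Cell rounding was imaged by inverted microscope. Rounded cells were counted and normalised to total Hoechst-counterstained cells (>100 cells per treatment).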

L929 = test: Cytoprotective activity in Pseudomonas aeruginosa exotoxin-induced toxicity in mouse L929 cells assessed as protection of protein synthesis after 18 hrs followed by replacement of [14c]-Leucine containing medium and measured after 4 hrs by liquid scintillation analysis by liquid scintillation analysis; format: functional, cell-based
Summary of the method: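 L929 cells were intoxicated with increasing doses of Pseudomonas exotoxin A for 18 h with compound (30 μM) or DMSO present. Protein synthesis was measured; duplicate wells, mean ± SD, one representative experiment (n = 3).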

A549 [3] = test: Cytoprotection activity against diphtheria toxin-induced cytotoxicity against human A549 cells assessed as effect on protein synthesis incubated for 20 hrs followed by replacement of [14c]-Leucine containing medium and measured after 4 hrs by liquid scintillation analysis; format: functional, cell-based
Summary of the method: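 A549 cells were incubated with compound and then challenged with increasing DT concentrations. DT cytotoxicity was read as protein synthesis inhibition. Data are mean of duplicate wells ± SD from one representative experiment (n = 3).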

Lyssavirus rabies = test: Antiviral activity against RABV infected in BSR cells preincubated for 4 hrs followed by viral infection and further incubated with compounds for 24 hrs by immunostaining-based assay; format: functional, organism-based
Summary of the method: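 BSR cells were pretreated 4 h with compound, then infected with RABV (MOI = 14) for 1 h. Cells were washed and kept with compound for 24 h, then fixed and immunostained for the RABV ribonucleocapsid (RNP). Nuclei and RNP images from 15 fields per well (>10,000 cells) were used to calculate percent inhibition.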

A549 [4] = test: Induction of lysosomal activation in human A549 cells at 30 uM incubated for 2 hrs by LysoTracker Red staining based confocal microscopic analysis; format: functional, cell-based
Summary of the method: (§1)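 A549 cells were pretreated 2 h with compound (30 or 60 μM) or DMSO, then stained with LysoTracker Deep Red (50 nM, 30 min) plus Hoechst. Intensity was read from 3 × 3 fields per well (10,000 cells/well) by imaging reader; mean ± SEM, n = 4; confocal images.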

[5] = Cytotoxicity against human A549 cells assessed as reduction in cell viability incubated for 24 hrs by Alamar blue assay; format: cell-based
Summary of the method: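 A549 cytotoxicity by Alamar Blue viability assay; duplicate wells, mean ± SD, one representative experiment (n = 3).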

A549 [6] = test: Inhibition of diphtheria induced toxicity in human A549 cells assessed as protection factor at 0.15 nM incubated for 20 hrs followed by replacement of [14c]-Leucine containing medium and measured after 4 hrs by liquid scintillation analysis relative to untreated control; format: functional
Summary of the method: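 A549 cells were incubated with Baf A1 (0.15 nM), DABMA (15 μM), both, or DMSO vehicle before DT was added, with the compounds kept present throughout. Toxin protection was read as protein synthesis and expressed as protection factor.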

A549 [7] = test: Induction of lysosomal activation in human A549 cells incubated for 2 hrs by LysoTracker Red staining based confocal microscopic analysis; format: functional, cell-based; summary of the method: as §1
A549 [8] = test: Increase in cholesterol accumulation in human A549 cells at 60 uM incubated for 18 hrs by choelesterol-avid filipin-3 staining based confocal microscopic analysis; format: functional, cell-based
Summary of the method: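 A549 cells were treated 18 h with compound or DMSO, fixed, and stained with Filipin III for cholesterol. Confocal imaging; fluorescence quantified in >30 cells (mean ± SEM), unpaired t test versus DMSO.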

A549 [9] = test: Induction of lysosomal activation in human A549 cells at 60 uM incubated for 2 hrs by LysoTracker Red staining based confocal microscopic analysis; format: functional, cell-based; summary of the method: as §1

SMILES | fold change (FC) (A549 [1]) | also measured
NC12CC3CC(CC(C3)C1)C2 [AMANTADINE] | 0.3 | –
COc1ccc(Br)cc1CN[C@H]1C[C@@H]2CC[C@@]1(C)C2(C)C | 0.4 | –
COc1ccc(Br)cc1CNC1CCCCC1 | 0 | –
COc1ccc(Br)cc1CNCCCc1ccccc1 | 0.52 | –
COc1ccc(Br)cc1CNC12CC3CC(CC(C3)C1)C2 | – | Ratio CC50/EC50 (A549 [2]): 4.4; inhibition (Vero): Active; Activity (L929): Active; EC50 (A549 [3]): 62.9 µM; inhibition (Lyssavirus rabies): Active; Activity (A549 [4]): Active; CC50 at 24 h [5]: 277 µM
CC12CC3CC(C)(C1)CC(NCc1ccc(I)cc1)(C3)C2 | 12.5 | Ratio CC50/EC50 (A549 [2]): 3.6; EC50 (A549 [3]): 38.3 µM; CC50 at 24 h [5]: 137 µM
CO/C1=C\C(C)=C\[C@@H](C)[C@@H](O)[C@@H](C)C/C(C)=C/C=C/[C@H](OC)[C@@H]([C@@H](C)[C@@H](O)[C@H](C)[C@@]2(O)C[C@@H](O)[C@H](C)[C@@H](C(C)C)O2)OC1=O [BAFILOMYCIN A1] | – | EC50 (A549 [3]): 0.0006 µM; fold change (FC) (A549 [6]): 5.2
COc1ccc(Br)cc1CN(C(=O)c1ccccc1)C12CC3CC(CC(C3)C1)C2 | 0.25 | –
COc1ccc(Br)cc1CN(C(C)=O)C12CC3CC(CC(C3)C1)C2 | 0.3 | Activity (A549 [7]): inactive
COc1ccc(I)cc1CNC12CC3CC(C)(CC(C)(C3)C1)C2 | 35.1 | Ratio CC50/EC50 (A549 [2]): 3.6; EC50 (A549 [3]): 25.1 µM; CC50 at 24 h [5]: 90.8 µM
COc1ccc(Br)cc1CNc1ccccc1 | 0.19 | –
CC(N)C12CC3CC(CC(C3)C1)C2.Cl (stereo not given) [RIMANTADINE HYDROCHLORIDE] | 0.35 | –
CC12CC3CC(C)(C1)CC(N)(C3)C2 [MEMANTINE] | 0 | –
COc1ccc(Br)cc1C(=O)NC12CC3CC(CC(C3)C1)C2 | 0 | Activity (A549 [8]): inactive; Activity (A549 [9]): inactive
Cn1c(CNC23CC4CC(CC(C4)C2)C3)cc2ccccc21 | 0.21 | –
Brc1ccc(CNC23CC4CC(CC(C4)C2)C3)cc1 | 2.3 | –
COc1ccc(Br)cc1CNC(C)(C)C | 0 | –
NC(=O)c1ncn([C@@H]2O[C@H](CO)[C@@H](O)[C@H]2O)n1 | – | inhibition (Lyssavirus rabies): Active
COc1ccc(Br)cc1CNc1cccc2ccccc12 | 0.19 | –
Cn1c(CNC2C3CC4CC(C3)CC2C4)cc2ccccc21 (stereo not given) | 0.21 | –
COc1ccc(Br)cc1CNCc1ccccc1 | 0 | –
COc1ccc(Br)cc1/C=N/C12CC3CC(CC(C3)C1)C2 | 0.05 | Activity (A549 [7]): inactive
O=[N+]([O-])c1cccc(CNC23CC4CC(CC(C4)C2)C3)c1 | 5.7 | –
COc1cc(I)ccc1CNC12CC3CC(CC(C3)C1)C2 | 3.6 | –
CCCCCCCCCNCc1cc(Br)ccc1OC | 0.26 | –
COc1ccc(Br)cc1CN(C)C12CC3CC(CC(C3)C1)C2 | 0.52 | –
Ic1ccc(CNC23CC4CC(CC(C4)C2)C3)cc1 | 6.6 | –
COc1ccc(Br)cc1CNC1CC(C)CCC1C(C)C (stereo not given) | 2.2 | –
